Assay results from publication PMC7114206 (Antiviral Research, 2008).
≈ marks a conversion by molar mass, not a printed value. Where “and” joins values, the source holds several entries; their conditions need not be identical. Equal values may be shown once. Read-outs that look alike come from different tables or passages of the source.

Key:
[1] = system: porcine epidemic diarrhea virus; assay: Antiviral activity against PEDV, CPE reduction by SRB method in Vero cells; type: cell-based, porcine epidemic diarrhea virus (PEDV CV 777)
[2] = Cytotoxicity SRB assay in Vero cells; type: cell-based, african green monkey; settings: african green monkey, CC50, concentration required to reduce cell growth by 50%, 48 h
Procedure, shortened: (§1)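 Vero cells seeded at 2 × 10^4/well and grown 1 day, then given medium with serially diluted test compound for 48 h. After PBS wash, cells fixed with cold 70% acetone (30 min, −20 °C), dried and stained 30 min with 0.4% SRB in 1% acetic acid. Dye solubilised in 10 mM Tris and read at A540 (ref 620 nm). CC50 read graphically from % of control curves.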

Vero cells = assay: Cytotoxicity SRB assay in Vero cells; type: cell-based, african green monkey
Procedure, shortened: as §1

PEDV = assay: Time-of-addition effect on PEDV replication in Vero cells; type: cell-based, porcine epidemic diarrhea virus
Procedure, shortened: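 Vero cells seeded at 2 × 10^4/well and grown 1 day, then PBS-washed. […] After 2 days, SRB CPE-reduction read-out expressed as inhibition rate; mean ± S.D. of three independent experiments.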

PRCV = assay: Antiviral activity against PRCV in ST cells; type: cell-based, porcine respiratory coronavirus
Procedure, shortened: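 PRCV (ATCC VR-2384) grown on ST pig testis cells kept in MEM with 10% FBS and 0.01% antibiotic-antimycotic. Read-out is SRB-based reduction of virus-induced CPE. IC50 is the concentration giving 50% inhibition of CPE, in μg/mL. TI = CC50/IC50. Values are means of three independent experiments run in triplicate ± S.D.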

[3] = system: membrane (M) gene of PEDV; assay: RT-PCR analysis of PEDV replication; type: cell-based, porcine epidemic diarrhea virus; settings: 10 μg/mL; RNA extracted 24 and 48 h after infection
TGEV = assay: Antiviral activity against TGEV in ST cells; type: cell-based, transmissible gastroenteritis virus
ST cells = assay: Cytotoxicity SRB assay in ST cells; type: cell-based, pig; settings: for Cytotoxicity: highest concentrations tested
Procedure, shortened: (§2)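 ST pig testis cells kept in MEM with 10% FBS and 0.01% antibiotic-antimycotic. SRB staining gives cell growth. CC50 is the concentration reducing cell growth by 50%, in μg/mL. Values are means of three independent experiments run in triplicate ± S.D.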

[4] = Cytotoxicity SRB assay in ST cells; type: cell-based, pig; settings: pig
Procedure, shortened: as §2

[5] = interferon-α in units, listed as interferon-α

O=c1cc(-c2ccc(O)cc2)oc2cc(O)cc(O)c12 [Apigenin]
IC50, concentration required to inhibit virus-induced CPE by 50% ([1]; SRB, 2 days): 0.1 ± 0.1 µg/mL (≈ 0.37 µM) | IC50, concentration required to inhibit virus-induced CPE by 50% ([1]; SRB, 2 days, listed as apigenin): less than 12 μg/mL | CC50 at 48 h [2]: > 50 µg/mL

O.Oc1cc(O)c2c(c1)O[C@H](c1ccc(O)c(O)c1)[C@@H](O)C2 [Catechin]
TI, therapeutic index = CC50/IC50 [1]: >9.0 | IC50, concentration required to inhibit virus-induced CPE by 50% ([1]; SRB, 2 days): 11.1 ± 7.1 µg/mL | IC50, concentration required to inhibit virus-induced CPE by 50% ([1]; SRB, 2 days, listed as catechin): less than 12 μg/mL | CC50, concentration required to reduce cell growth by 50% (Vero cells; 48 h): >100 µg/mL

O=c1ccc2ccccc2o1 [Coumarin]
TI, therapeutic index = CC50/IC50 [1]: 4.8

O=c1cc(-c2ccc(O)c(O)c2)oc2cc(O)cc(O)c12 [Luteolin]
IC50, concentration required to inhibit virus-induced CPE by 50% ([1]; SRB, 2 days): 0.2 ± 0.2 µg/mL (≈ 0.699 µM) | IC50, concentration required to inhibit virus-induced CPE by 50% ([1]; SRB, 2 days, listed as luteolin): less than 12 μg/mL | CC50 at 48 h [2]: 6.7 µg/mL (≈ 23.4 µM)

C[C@@H]1O[C@@H](Oc2cc(O)c3c(=O)c(O)c(-c4ccc(O)c(O)c4)oc3c2)[C@H](O)[C@H](O)[C@H]1O [Q7R, quercetin 7-rhamnoside]
Inhibition rate (time of addition) (PEDV; 10 μg/mL added at 0, 1, 2 and 4 h after virus inoculation, SRB after 2 days): higher than 85% | TI, therapeutic index = CC50/IC50 [1]: 7142 and > 7142.86 | IC50, concentration required to inhibit virus-induced CPE by 50% ([1]; SRB, 2 days): 0.014 ± 0.005 µg/mL (≈ 0.0312 µM) | TI, therapeutic index = CC50/IC50 ([1]; listed as Quercetin 7-rhanmoside): >7142.86 | IC50 (PRCV; PRCV in ST cells): 59.76 ± 5.70 µg/mL (≈ 133 µM) | TI, therapeutic index = CC50/IC50 (PRCV; PRCV in ST cells): >1.67 | Intensity of the RT-PCR product band of PEDV [3]: decreased the intensity of the product band of PEDV at 24 and 48 h after infection | IC50 (TGEV; TGEV in ST cells): 63.31 ± 1.07 µg/mL (≈ 141 µM) | TI, therapeutic index = CC50/IC50 (TGEV; TGEV in ST cells): >1.58 | CC50, concentration required to reduce cell growth by 50% (Vero cells; 48 h): >100 µg/mL | CC50 (ST cells): >100 µg/mL | Cytotoxicity (ST cells): did not exhibit any cytotoxicity at the highest concentrations tested

O=c1c(O)c(-c2ccc(O)c(O)c2)oc2cc(O)cc(O)c12 [Quercetin]
TI, therapeutic index = CC50/IC50 [1]: 214.8 | CC50 at 48 h [2]: 365 µg/mL (≈ 1210 µM)

NC(=O)c1ncn([C@@H]2O[C@H](CO)[C@@H](O)[C@H]2O)n1 [Ribavirin]
inhibition at 10 µg/mL (PEDV; Porcine epidemic diarrhea virus, Vero, read-out: Inhibition rate (time of addition)): < 50% | TI, therapeutic index = CC50/IC50 [1]: 103.2 | IC50 (PRCV; Alphacoronavirus 1): 61.6 ± 1.91 µg/mL (≈ 252 µM) | TI, therapeutic index = CC50/IC50 (PRCV; PRCV in ST cells): >1.62 | Intensity of the RT-PCR product band of PEDV [3]: did not decrease the intensity of the product band of PEDV at 48 h after infection | IC50 (TGEV; Alphacoronavirus 1): 55.1 ± 0.8 µg/mL (≈ 226 µM) | CC50 at 48 h [2]: 423 µg/mL (≈ 1730 µM) | CC50 at 48 h [4]: > 100 µg/mL | Cytotoxicity (ST cells): did not exhibit any cytotoxicity at the highest concentrations tested

Interferon-α
TI, therapeutic index = CC50/IC50 [1]: >192.3 | IC50, concentration required to inhibit virus-induced CPE by 50% ([1]; interferon-α in units): 0.52 ± 0.5 unit | IC50, concentration required to inhibit virus-induced CPE by 50% [1, 5]: 0.52 unit | TI, therapeutic index = CC50/IC50 ([1]; listed as interferon-α): > 192.3 | CC50, concentration required to reduce cell growth by 50% (Vero cells; interferon-α in units): >100 unit | CC50, concentration required to reduce cell growth by 50% (Vero cells; [5]): > 100 unit

Tannic acid
TI, therapeutic index = CC50/IC50 [1]: 9.2
